Legend:
[1] = biological target: T1, Peroxisome proliferator-activated receptor gamma (Homo sapiens, UniProt P37231); experiment: Agonist activity at human GAL4 fused PPARgamma-Hinge-LBD expressed in HEK293T cells after 18 hrs by luciferase reporter gene assay; format: cell-based, HEK-293T
T1 sequence (P37231 whole entry): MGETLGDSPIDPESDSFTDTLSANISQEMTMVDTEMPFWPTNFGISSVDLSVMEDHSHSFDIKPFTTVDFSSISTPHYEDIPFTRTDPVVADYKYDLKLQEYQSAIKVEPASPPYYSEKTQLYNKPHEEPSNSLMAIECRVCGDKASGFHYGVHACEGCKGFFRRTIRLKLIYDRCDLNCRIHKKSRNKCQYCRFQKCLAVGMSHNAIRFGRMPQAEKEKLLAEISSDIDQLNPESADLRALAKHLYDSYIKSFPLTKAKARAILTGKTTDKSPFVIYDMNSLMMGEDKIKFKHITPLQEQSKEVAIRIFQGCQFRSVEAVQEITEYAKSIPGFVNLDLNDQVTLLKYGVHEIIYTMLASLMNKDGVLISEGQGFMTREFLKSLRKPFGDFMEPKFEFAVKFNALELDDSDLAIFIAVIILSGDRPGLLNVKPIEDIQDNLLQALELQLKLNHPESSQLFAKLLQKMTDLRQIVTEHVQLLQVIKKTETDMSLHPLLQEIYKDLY
Outline: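 HEK293T cells were co-transfected with human GAL4-PPARγ-hinge-LBD and a 5× multimerized UAS-luciferase reporter (4.5 μg each) and grown serum-free for 18 h at 37 °C under 5% CO2. After 18 h, luminescence was read. EC50 came from plotting fold change over DMSO; points were run in triplicate, with two biological replicates.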

[2] = biological target: T2, Peroxisome proliferator-activated receptor gamma (Homo sapiens) (UniProt P37231); experiment: Agonist activity at human GAL4 fused PPARgamma-Hinge-LBD expressed in HEK293T cells after 18 hrs by luciferase reporter gene assay relative to rosiglitazone; format: cell-based; details: HEK-293T
T2 sequence (whole entry): T1 sequence (P37231 whole entry)
Outline: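 HEK293T cells carried transfected human GAL4-PPARγ-hinge-LBD and a 5× UAS-luciferase reporter. Maximal transcriptional output was normalized to rosiglitazone, taken as 100% transactivation. Points were run in triplicate, with two biological replicates.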

Rattus norvegicus = experiment: Antidiabetic activity in Zucker fa/fa rat assessed as decrease in blood glucose levels at 0.3 mg/kg administered via oral gavage for 14 days by oral glucose tolerance test; format: functional; parameters: scale not given: the % may be the effect or the level left

Compound	EC50 [1]	Activity [2]	Activity (Rattus norvegicus)
Cc1cc(S(=O)(=O)Nc2cc(Cl)c(Oc3cnc4ccccc4c3)c(Cl)c2)ccc1Br	600 nM	29%	
O=S(=O)(Nc1cc(Cl)c(Oc2cnc3ccccc3c2)c(Cl)c1)c1ccc(Br)c(C(F)(F)F)c1	957 nM	18%	
O=S(=O)(Nc1cc(Cl)c(Oc2cnc3ccccc3c2)c(Cl)c1)c1ccc(Br)cc1C(F)(F)F	94 nM	34%	
COc1cccc(C(=O)Nc2cc(Cl)c(Oc3cnc4ccccc4c3)c(Cl)c2)c1		2%	
O=S(=O)(Nc1cc(Cl)c(Oc2cnc3ccccc3c2)c(Cl)c1)c1ccc(Br)cc1OC(F)(F)F	4 nM	21%	
O=S(=O)(Nc1cc(Cl)c(Oc2cnc3ccccc3c2)c(Cl)c1)c1ccc(Br)c(F)c1	169 nM	9%	
O=S(=O)(Nc1cc(Cl)c(Oc2cnc3ccccc3c2)c(Cl)c1)c1ccc(Br)cc1	151 nM	11%	
O=S(=O)(Nc1cc(Cl)c(Oc2cnc3ccccc3c2)c(Cl)c1)c1ccccc1Cl	5810 nM	19%	
O=S(=O)(Nc1cc(Cl)c(Oc2cnc3ccccc3c2)c(Cl)c1)c1ccc(Cl)cc1Cl [INT131]			30%
O=S(=O)(Nc1cc(Cl)c(Oc2cnc3ccccc3c2)c(Cl)c1)c1cccs1		14%	
Cc1cc(C)c(S(=O)(=O)Nc2cc(Cl)c(Oc3cnc4ccccc4c3)c(Cl)c2)c(C)c1	3310 nM	14%	
O=S(=O)(Nc1cc(Cl)c(Oc2cnc3ccccc3c2)c(Cl)c1)c1ccc(Br)cc1Cl	134 nM	27%	
O=S(=O)(Nc1cc(Cl)c(Oc2cnc3ccccc3c2)c(Cl)c1)c1ccc(Br)cc1F	2 nM	13%	
O=S(=O)(Nc1cc(Cl)c(Oc2cnc3ccccc3c2)c(Cl)c1)c1ccc2ccccc2c1	4290 nM	23%	
O=S(=O)(Nc1cc(Cl)c(Oc2cnc3ccccc3c2)c(Cl)c1)c1cc(F)c(Br)cc1F	131 nM	10%	
